According to ChEMBL document CHEMBL5029150, “Controlling Intramolecular Interactions in the Design of Selective, High-Affinity Ligands for the CREBBP Bromodomain” (J Med Chem, 2021):
Calls of active or inactive are those of the source.

Legend:
Conditions in all cases: dose microM <=1
[1] = molecular target: Bromodomain-containing protein 4 (Homo sapiens, UniProt O60885); assay: Binding affinity to human BRD4 bromodomain 1 assessed as dissociation constant up to 1 uM by BROMOscan assay
Summary of the method: (§1)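 BROMOscan competition binding panel of 12 phylogenetically diverse bromodomains, including the CREBBP and EP300 bromodomains.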

[2] = molecular target: Transcription initiation factor TFIID subunit 1 (Homo sapiens) (UniProt P21675); assay: Binding affinity to human TAF1 bromo domain 2 assessed as dissociation constant up to 1 uM by BROMOscan assay; summary of the method: as §1
Peregrin (Homo sapiens) = molecular target: T1, Peregrin (Homo sapiens) (UniProt P55201); assay: Binding affinity to human BRPF1 assessed as dissociation constant up to 1 uM by BROMOscan assay; summary of the method: as §1
T1 sequence (whole entry): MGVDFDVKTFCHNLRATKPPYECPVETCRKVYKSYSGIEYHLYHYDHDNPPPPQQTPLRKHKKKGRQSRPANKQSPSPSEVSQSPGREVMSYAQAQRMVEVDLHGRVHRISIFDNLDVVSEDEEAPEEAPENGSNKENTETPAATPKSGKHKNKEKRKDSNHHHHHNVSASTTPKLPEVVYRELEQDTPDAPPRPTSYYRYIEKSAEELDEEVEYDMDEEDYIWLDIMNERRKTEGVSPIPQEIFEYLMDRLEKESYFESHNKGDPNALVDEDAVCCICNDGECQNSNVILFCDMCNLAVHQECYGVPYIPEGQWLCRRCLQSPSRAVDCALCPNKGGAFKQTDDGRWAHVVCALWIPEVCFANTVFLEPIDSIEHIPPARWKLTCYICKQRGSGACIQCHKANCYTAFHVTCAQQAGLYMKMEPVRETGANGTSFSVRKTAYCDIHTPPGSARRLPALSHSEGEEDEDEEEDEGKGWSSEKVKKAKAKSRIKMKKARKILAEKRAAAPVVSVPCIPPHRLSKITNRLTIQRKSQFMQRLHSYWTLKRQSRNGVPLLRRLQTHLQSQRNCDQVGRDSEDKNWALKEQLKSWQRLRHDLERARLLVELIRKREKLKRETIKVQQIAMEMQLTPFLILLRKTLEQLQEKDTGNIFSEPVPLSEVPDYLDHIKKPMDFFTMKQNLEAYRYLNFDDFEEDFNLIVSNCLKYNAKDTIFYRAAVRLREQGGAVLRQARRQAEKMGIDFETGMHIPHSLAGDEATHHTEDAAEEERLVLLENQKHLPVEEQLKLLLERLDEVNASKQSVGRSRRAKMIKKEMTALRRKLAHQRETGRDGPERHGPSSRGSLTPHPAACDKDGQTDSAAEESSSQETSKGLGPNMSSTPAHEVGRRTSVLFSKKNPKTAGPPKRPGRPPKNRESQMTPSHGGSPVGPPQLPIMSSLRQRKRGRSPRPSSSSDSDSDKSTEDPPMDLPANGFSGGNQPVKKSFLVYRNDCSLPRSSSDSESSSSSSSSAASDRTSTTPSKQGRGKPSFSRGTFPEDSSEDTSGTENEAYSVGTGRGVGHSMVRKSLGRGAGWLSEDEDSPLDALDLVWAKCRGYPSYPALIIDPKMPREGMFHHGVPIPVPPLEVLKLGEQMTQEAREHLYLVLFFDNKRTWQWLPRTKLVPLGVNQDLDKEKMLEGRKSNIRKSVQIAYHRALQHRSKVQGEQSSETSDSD

[3] = molecular target: T2, Bromodomain-containing protein 7 (Homo sapiens) (UniProt Q9NPI1); assay: Binding affinity to human BRD7 assessed as dissociation constant up to 1 uM by BROMOscan assay; summary of the method: as §1
T2 sequence (whole entry): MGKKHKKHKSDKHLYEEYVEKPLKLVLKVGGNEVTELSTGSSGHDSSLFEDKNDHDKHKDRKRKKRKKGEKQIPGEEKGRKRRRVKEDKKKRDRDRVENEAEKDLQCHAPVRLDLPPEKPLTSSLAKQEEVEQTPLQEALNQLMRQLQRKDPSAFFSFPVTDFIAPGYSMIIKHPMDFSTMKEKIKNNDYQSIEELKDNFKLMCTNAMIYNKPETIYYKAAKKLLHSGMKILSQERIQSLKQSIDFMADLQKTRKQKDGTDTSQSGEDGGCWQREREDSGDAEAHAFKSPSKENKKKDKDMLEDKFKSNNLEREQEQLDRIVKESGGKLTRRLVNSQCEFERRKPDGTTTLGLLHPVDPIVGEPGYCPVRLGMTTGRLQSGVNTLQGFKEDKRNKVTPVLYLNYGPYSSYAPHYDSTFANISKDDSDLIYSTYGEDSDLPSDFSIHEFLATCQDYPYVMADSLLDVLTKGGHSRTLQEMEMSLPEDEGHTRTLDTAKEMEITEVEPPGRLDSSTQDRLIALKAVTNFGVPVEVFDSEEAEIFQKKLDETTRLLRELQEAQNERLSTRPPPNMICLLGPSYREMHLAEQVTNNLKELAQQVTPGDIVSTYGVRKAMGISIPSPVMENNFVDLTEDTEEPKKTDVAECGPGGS

[4] = molecular target: T3, Bromodomain-containing protein 9 (Homo sapiens) (UniProt Q9H8M2); assay: Binding affinity to human BRD9 assessed as dissociation constant up to 1 uM by BROMOscan assay; summary of the method: as §1
T3 sequence (whole entry): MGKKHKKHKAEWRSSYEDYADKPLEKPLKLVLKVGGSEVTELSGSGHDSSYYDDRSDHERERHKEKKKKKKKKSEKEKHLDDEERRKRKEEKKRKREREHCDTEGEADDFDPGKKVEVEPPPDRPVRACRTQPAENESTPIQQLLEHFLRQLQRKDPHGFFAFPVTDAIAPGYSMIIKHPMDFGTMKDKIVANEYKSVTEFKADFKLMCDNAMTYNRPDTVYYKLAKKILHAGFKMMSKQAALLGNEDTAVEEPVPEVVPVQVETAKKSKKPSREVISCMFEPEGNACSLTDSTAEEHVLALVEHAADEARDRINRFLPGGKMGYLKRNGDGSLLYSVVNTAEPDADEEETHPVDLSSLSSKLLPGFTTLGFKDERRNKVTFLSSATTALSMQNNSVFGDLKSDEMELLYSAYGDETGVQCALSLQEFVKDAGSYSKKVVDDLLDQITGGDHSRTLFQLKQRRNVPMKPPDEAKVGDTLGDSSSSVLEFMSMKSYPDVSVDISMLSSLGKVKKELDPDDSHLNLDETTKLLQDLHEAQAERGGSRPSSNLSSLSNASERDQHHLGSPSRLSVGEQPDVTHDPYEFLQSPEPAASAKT

Measured: Activity

Sequence of Transcription initiation factor TFIID subunit 1 (Homo sapiens) (P21675 whole entry, the tested form may be a part): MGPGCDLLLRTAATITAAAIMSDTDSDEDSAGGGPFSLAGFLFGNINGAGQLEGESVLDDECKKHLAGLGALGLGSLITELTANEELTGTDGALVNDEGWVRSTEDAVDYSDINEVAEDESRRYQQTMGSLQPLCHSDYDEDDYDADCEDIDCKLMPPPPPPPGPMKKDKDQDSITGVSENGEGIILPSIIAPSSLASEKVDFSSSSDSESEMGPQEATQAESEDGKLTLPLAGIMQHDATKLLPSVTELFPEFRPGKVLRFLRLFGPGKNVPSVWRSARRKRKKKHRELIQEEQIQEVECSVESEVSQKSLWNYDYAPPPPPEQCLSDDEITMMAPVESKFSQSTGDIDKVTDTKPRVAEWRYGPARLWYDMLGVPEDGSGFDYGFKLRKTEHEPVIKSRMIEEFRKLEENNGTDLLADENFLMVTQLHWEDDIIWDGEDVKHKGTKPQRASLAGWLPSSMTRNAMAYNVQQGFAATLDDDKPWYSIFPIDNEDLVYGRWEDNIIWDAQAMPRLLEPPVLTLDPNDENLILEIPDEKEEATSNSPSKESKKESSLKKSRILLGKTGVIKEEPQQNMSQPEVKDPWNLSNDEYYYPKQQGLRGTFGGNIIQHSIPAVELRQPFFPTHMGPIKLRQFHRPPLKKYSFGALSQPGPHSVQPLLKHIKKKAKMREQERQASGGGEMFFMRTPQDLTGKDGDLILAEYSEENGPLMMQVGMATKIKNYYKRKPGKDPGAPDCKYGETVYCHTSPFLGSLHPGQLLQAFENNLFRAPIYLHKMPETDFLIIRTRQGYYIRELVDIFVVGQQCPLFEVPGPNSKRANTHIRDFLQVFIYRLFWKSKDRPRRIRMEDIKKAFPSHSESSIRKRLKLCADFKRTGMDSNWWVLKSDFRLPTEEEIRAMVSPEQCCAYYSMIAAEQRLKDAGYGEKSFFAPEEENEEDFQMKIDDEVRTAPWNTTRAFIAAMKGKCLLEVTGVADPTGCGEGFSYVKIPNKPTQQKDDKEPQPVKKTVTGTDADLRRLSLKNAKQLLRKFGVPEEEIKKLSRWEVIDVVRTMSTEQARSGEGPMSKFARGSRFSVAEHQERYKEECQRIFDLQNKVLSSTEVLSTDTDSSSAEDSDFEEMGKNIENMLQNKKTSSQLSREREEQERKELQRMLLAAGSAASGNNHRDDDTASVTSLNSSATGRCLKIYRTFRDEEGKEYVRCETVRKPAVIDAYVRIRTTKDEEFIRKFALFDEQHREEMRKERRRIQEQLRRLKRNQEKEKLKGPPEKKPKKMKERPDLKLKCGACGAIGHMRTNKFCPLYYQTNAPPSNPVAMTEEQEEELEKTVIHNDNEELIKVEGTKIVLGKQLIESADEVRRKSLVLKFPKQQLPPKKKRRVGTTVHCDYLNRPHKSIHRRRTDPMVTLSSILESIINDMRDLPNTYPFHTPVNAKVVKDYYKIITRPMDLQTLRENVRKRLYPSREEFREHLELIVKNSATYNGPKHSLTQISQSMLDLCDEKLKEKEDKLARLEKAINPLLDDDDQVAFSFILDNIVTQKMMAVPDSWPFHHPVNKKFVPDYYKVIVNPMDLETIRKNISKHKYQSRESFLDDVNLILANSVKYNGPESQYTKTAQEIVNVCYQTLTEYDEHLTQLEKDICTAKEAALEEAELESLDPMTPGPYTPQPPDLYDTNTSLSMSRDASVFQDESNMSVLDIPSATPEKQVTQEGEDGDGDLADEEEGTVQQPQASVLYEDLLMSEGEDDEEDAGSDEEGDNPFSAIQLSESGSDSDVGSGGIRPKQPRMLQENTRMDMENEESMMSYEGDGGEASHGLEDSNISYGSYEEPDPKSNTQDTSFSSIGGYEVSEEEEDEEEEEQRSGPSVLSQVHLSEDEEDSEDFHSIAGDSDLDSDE

COc1ccc2c(c1)N(CCC/C=C/c1cccc3c1N[C@H](C)CC(=O)N3)CCC2
inactive: [1] | [2] | Peregrin (Homo sapiens) | [3] | [4]

COc1ccc2c(c1)N(CCC/C=C/c1cccc3c1N[C@@H](C)CC(=O)N3)CCC2
inactive: [1] | [2] | Peregrin (Homo sapiens) | [3] | [4]
